In ChEMBL document CHEMBL4152363, “Andrographolide derivative as STAT3 inhibitor that protects acute liver damage in mice” (Bioorg Med Chem, 2018):
Activity calls are given as the source filed them. No cut-off for these calls is given here.

Assays:
[1] = molecular target: T1, Signal transducer and activator of transcription 3 (Homo sapiens, UniProt P40763); assay: Inhibition of IL-6 stimulated STAT3 activation in human AD293 cells incubated with IL-6 for 16 hrs followed by compound addition measured after 6 hrs by luciferase reporter gene assay; format: cell-based
T1 sequence (P40763 whole entry): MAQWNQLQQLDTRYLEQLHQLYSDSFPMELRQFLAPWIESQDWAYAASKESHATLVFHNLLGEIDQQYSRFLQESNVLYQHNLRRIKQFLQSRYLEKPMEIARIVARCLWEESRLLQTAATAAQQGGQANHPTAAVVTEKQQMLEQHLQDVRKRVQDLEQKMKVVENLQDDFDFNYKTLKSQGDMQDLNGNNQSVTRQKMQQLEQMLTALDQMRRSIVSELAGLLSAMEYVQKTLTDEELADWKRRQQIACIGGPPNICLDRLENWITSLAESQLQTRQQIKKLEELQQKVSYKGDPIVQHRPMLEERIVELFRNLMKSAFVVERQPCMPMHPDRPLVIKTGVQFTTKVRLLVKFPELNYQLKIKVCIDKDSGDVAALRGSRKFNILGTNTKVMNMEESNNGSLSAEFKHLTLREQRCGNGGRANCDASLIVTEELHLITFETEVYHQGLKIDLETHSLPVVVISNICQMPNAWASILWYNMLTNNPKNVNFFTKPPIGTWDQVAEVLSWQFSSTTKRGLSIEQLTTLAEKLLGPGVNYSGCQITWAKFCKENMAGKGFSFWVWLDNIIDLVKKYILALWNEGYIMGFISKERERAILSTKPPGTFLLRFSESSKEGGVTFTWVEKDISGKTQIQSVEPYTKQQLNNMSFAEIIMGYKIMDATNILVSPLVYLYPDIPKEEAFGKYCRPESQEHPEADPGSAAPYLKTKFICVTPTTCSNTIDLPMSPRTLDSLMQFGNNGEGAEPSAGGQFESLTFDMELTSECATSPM
Method in brief: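 AD-293 cells stimulated with 2.5 μg/mL IL-6; compound treatment 6 h; luciferase activity read from cell extracts; EC50 derived.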

[2] = molecular target: T1, Signal transducer and activator of transcription 3; assay: Inhibition of IFNgamma-stimulated STAT3 activation in human AD293 cells incubated with IFNgamma for 16 hrs followed by compound addition measured after 24 hrs by luciferase reporter gene assay; format: cell-based
Method in brief: (§1)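 AD-293 or HeLa cells in DMEM/10% FBS stimulated with 20 pg/mL IFN-γ; compound treatment 24 h; luciferase activity measured in cell extracts; EC50 derived.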

[3] = molecular target: T2, Signal transducer and activator of transcription 1-alpha/beta (Homo sapiens) (UniProt P42224); assay: Inhibition of IFNgamma-stimulated STAT1 phosphorylation at Tyr701 residues in human AD293 cell lysates incubated with IFNgamma followed by compound addition at 10 uM by Western blot analysis
T2 sequence (whole entry): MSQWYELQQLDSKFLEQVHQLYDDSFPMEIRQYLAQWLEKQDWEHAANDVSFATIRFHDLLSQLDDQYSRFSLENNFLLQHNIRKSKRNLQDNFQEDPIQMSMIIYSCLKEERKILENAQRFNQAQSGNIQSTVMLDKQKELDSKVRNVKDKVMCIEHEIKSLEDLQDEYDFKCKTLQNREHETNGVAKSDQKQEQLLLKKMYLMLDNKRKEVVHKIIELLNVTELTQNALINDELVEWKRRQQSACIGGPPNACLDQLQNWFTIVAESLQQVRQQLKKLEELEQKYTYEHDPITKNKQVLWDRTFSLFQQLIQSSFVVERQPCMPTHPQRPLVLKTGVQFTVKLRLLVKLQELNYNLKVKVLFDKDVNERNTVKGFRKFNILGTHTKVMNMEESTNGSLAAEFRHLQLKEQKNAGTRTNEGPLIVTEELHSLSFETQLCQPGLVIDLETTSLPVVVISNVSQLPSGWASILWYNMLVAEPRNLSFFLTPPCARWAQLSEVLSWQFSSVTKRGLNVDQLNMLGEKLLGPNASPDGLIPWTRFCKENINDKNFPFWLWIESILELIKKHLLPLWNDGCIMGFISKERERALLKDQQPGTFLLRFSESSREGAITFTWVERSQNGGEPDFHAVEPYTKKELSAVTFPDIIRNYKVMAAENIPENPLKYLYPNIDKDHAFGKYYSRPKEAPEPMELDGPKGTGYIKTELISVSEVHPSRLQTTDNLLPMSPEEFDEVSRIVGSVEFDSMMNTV
Method in brief: (§2)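 AD-293 cells treated with 1 μg/mL IFN-γ alone or with compounds at 10 μM; phospho- and total STAT1 and STAT3 assessed by western blot; representative of at least three independent experiments.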

[4] = molecular target: T1, Signal transducer and activator of transcription 3; assay: Inhibition of […] activation in human AD293 cells incubated […] for 16 hrs followed by compound addition measured after 4 hrs by luciferase reporter gene assay; format: cell-based
[5] = molecular target: T1, Signal transducer and activator of transcription 3; assay: Inhibition of IFNgamma-stimulated STAT3 phosphorylation at Tyr705 residues in human AD293 cell lysates incubated with IFNgamma followed by compound addition at 10 uM by Western blot analysis; method in brief: as §2
[6] = molecular target: T1, Signal transducer and activator of transcription 3; assay: Inhibition of […] activation in human HeLa cells incubated […] for 16 hrs followed by compound addition measured after 4 hrs by luciferase reporter gene assay; format: cell-based
Method in brief: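 NF-κB pathway in AD-293 or HeLa cells stimulated with 50 ng/mL TNF-α; compound treatment 4 h; luciferase activity read from cell extracts; EC50 derived.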

[7] = system: HeLa; assay: Cytotoxicity against human HeLa cells; format: cell-based
Method in brief: (§3)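 AD-293 or HeLa cells grown in high-glucose DMEM with 10% FBS and 1% penicillin-streptomycin; compound exposure 24 h; cytotoxicity reported as CC10.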

[8] = molecular target: T1, Signal transducer and activator of transcription 3; assay: Inhibition of IFNgamma-stimulated STAT3 activation in human HeLa cells incubated with IFNgamma for 16 hrs followed by compound addition measured after 24 hrs by luciferase reporter gene assay; format: cell-based; method in brief: as §1
[9] = system: AD293; assay: Cytotoxicity against human AD293 cells; format: cell-based; settings: ad293; method in brief: as §3
[10] = molecular target: T1, Signal transducer and activator of transcription 3; assay: Inhibition of IFNgamma-stimulated GFP/FLAG-tagged STAT3 dimerization in human AD293 cells incubated for 6 hrs by Western blot analysis; format: cell-based
Method in brief: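 AD-293 cells co-transfected 48 h with GFP- and FLAG-tagged STAT3 plasmids, then IFN-γ with or without compound for 6 h; 100 μg lysate (RIPA) immunoprecipitated with anti-FLAG and protein G beads; blots probed for GFP and FLAG, chemiluminescent detection.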

SMILES	EC50 [1] [µM]	EC50 [2] [µM]	inhibition [3]	EC50 [4] [µM]	inhibition [5]	EC50 [6] [µM]	CC10 [7] [µM]	EC50 [8] [µM]	CC10 [9] [µM]	IC50 [10] [µM]
CC(C)(C)[Si](C)(C)O[C@@H]1CC[C@]2(C)[C@H](CC[C@@]3(CO3)[C@H]2C/C=C2/C(=O)OC[C@H]2O)[C@]1(C)CO	4.16	5.39	inactive	> 10	inactive	> 10	> 10	6.15	> 10	
C=C1CC[C@@H]2[C@](C)(CO[Si](C)(C)C(C)(C)C)[C@H](OC(C)=O)CC[C@@]2(C)[C@@H]1C/C=C1/C(=O)OC[C@H]1OC(C)=O	> 10	5.05	inactive	> 10	inactive	> 10	> 10	5.8	> 10	
C=C1CC[C@@H]2[C@](C)(CO)[C@H](O)CC[C@@]2(C)[C@@H]1C/C=C1/C(=O)OC[C@H]1O[Si](C)(C)C(C)(C)C	10.6	5.68	inactive	> 10	inactive	> 10	> 10	6.57	> 10	
Cc1ccc(S(=O)(=O)OCC(=O)Nc2ccc(C(=O)O)cc2)cc1										86
CC(C)(C)[Si](C)(C)O[C@@H]1CC[C@]2(C)[C@H](CC[C@]3(CO3)[C@H]2C/C=C2/C(=O)OC[C@H]2O)[C@]1(C)CO	> 10	5.38	inactive	> 10	inactive	> 10	> 10	8.34	> 10	
